Several values for one entry are separate records, joined by “and”; a condition that tells them apart may be missing. Equal entries are not always repeated.
Tested on: U2OS
Test: Multiplex assay against U2OS
Type: toxicity, cell-based
Settings: human, number of replicates 2
In short: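 On a CQ1 microscope at 37°C and 5% CO2, live cells were imaged after compound addition. They had been stained at seeding with Hoechst33342, BioTracker Green Microtubule Cytoskeleton Dye, MitoTracker Red and Annexin V Alexa Fluor 680. CellPathfinder machine-learning gating assigned cells to Hoechst high-intensity objects or normal cells, normal cells to healthy, pyknosed or fragmented nuclei, and pyknosed cells to mitotic or apoptotic. Tubulin, mitochondrial-mass and membrane-permeability phenotypes are per cents of healthy-nucleus cells.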

[1] = 12 h, 1 µM, compound concentration 1 uM
[2] = 12 h, 10 µM, compound concentration 10 uM
[3] = 24 h, 1 µM, compound concentration 1 uM
[4] = 24 h, 10 µM, compound concentration 10 uM
[5] = 48 h, 1 µM, compound concentration 1 uM
[6] = 48 h, 10 µM, compound concentration 10 uM

CSc1cc2c(cc1C(F)(F)F)N(C(=O)Nc1cccnc1)CC2
Population Apoptotic (%) [1]: 33% and 45% | Population Healthy Nuclei (%) [1]: 61% and 90% | Population Hoechst High Intensity Objects (%) [1]: 0% | Population Membrane Permeable-Phenotype (%) [1]: 0% and 2% | Population Mitochondria Different-Phenotype (%) [1]: 0% and 1% | Population Mitotic Cells (%) [1]: 66% and 54% | Population Normal (%) [1]: 100% | Population Pyknosed Nuclei (%) [1]: 17% and 8% | Population Tubulin-Different-Phenotype (%) [1]: 71% and 84% | Population Apoptotic (%) [2]: 42% and 66% | Population Healthy Nuclei (%) [2]: 82% and 50% | Population Hoechst High Intensity Objects (%) [2]: 0% and 3% | Population Membrane Permeable-Phenotype (%) [2]: 0% and 7% | Population Mitochondria Different-Phenotype (%) [2]: 0% | Population Mitotic Cells (%) [2]: 57% and 33% | Population Normal (%) [2]: 100% and 96% | Population Pyknosed Nuclei (%) [2]: 12% and 11% | Population Tubulin-Different-Phenotype (%) [2]: 94% and 38% | Population Apoptotic (%) [3]: 60% and 26% | Population Healthy Nuclei (%) [3]: 69% and 89% | Population Hoechst High Intensity Objects (%) [3]: 0% | Population Membrane Permeable-Phenotype (%) [3]: 3% and 1% | Population Mitochondria Different-Phenotype (%) [3]: 0% | Population Mitotic Cells (%) [3]: 40% and 73% | Population Normal (%) [3]: 100% | Population Pyknosed Nuclei (%) [3]: 12% and 6% | Population Tubulin-Different-Phenotype (%) [3]: 66% and 84% | Population Apoptotic (%) [4]: 100% and 45% | Population Healthy Nuclei (%) [4]: 66% and 88% | Population Hoechst High Intensity Objects (%) [4]: 2% and 0% | Population Membrane Permeable-Phenotype (%) [4]: 0% and 1% | Population Mitochondria Different-Phenotype (%) [4]: 0% and 1% | Population Normal (%) [4]: 97% and 100% | Population Pyknosed Nuclei (%) [4]: 11% and 7% | Population Tubulin-Different-Phenotype (%) [4]: 58% and 93% | Population Apoptotic (%) [5]: 83% and 46% | Population Fragmented Nuclei (%) [5]: 6% and 2% | Population Healthy Nuclei (%) [5]: 83% and 90% | Population Hoechst High Intensity Objects (%) [5]: 3% and 0% | Population Membrane Permeable-Phenotype (%) [5]: 6% and 1% | Population Mitochondria Different-Phenotype (%) [5]: 0% | Population Normal (%) [5]: 96% and 100% | Population Pyknosed Nuclei (%) [5]: 10% and 6% | Population Tubulin-Different-Phenotype (%) [5]: 67% and 85% | Population Apoptotic (%) [6]: 29% and 42% | Population Fragmented Nuclei (%) [6]: 3% and 10% | Population Healthy Nuclei (%) [6]: 89% and 75% | Population Hoechst High Intensity Objects (%) [6]: 0% and 2% | Population Membrane Permeable-Phenotype (%) [6]: 1% and 0% | Population Mitochondria Different-Phenotype (%) [6]: 0% | Population Mitotic Cells (%) [6]: 70% and 57% | Population Normal (%) [6]: 100% and 98% | Population Pyknosed Nuclei (%) [6]: 7% and 14% | Population Tubulin-Different-Phenotype (%) [6]: 94% and 40%

CC1=C(C)C(=O)C(C(CCCCCC(=O)O)c2ccccc2)=C(C)C1=O (stereo unspecified) [SERATRODAST]
Population Apoptotic (%) [1]: 66% and 64% | Population Fragmented Nuclei (%) [1]: 11% and 5% | Population Healthy Nuclei (%) [1]: 80% and 84% | Population Hoechst High Intensity Objects (%) [1]: 0% | Population Membrane Permeable-Phenotype (%) [1]: 3% and 2% | Population Mitochondria Different-Phenotype (%) [1]: 3% and 0% | Population Mitotic Cells (%) [1]: 33% and 36% | Population Normal (%) [1]: 100% | Population Pyknosed Nuclei (%) [1]: 8% and 9% | Population Tubulin-Different-Phenotype (%) [1]: 100% and 92% | Population Apoptotic (%) [2]: 75% and 37% | Population Healthy Nuclei (%) [2]: 68% and 84% | Population Hoechst High Intensity Objects (%) [2]: 0% | Population Membrane Permeable-Phenotype (%) [2]: 0% and 1% | Population Mitochondria Different-Phenotype (%) [2]: 0% | Population Mitotic Cells (%) [2]: 25% and 62% | Population Normal (%) [2]: 100% | Population Pyknosed Nuclei (%) [2]: 5% and 11% | Population Tubulin-Different-Phenotype (%) [2]: 80% and 94% | Population Apoptotic (%) [3]: 75% and 54% | Population Fragmented Nuclei (%) [3]: 7% and 2% | Population Healthy Nuclei (%) [3]: 82% and 88% | Population Hoechst High Intensity Objects (%) [3]: 0% | Population Membrane Permeable-Phenotype (%) [3]: 3% | Population Mitochondria Different-Phenotype (%) [3]: 3% and 1% | Population Mitotic Cells (%) [3]: 25% and 45% | Population Normal (%) [3]: 100% | Population Pyknosed Nuclei (%) [3]: 10% and 8% | Population Tubulin-Different-Phenotype (%) [3]: 100% and 92% | Population Apoptotic (%) [4]: 50% and 66% | Population Healthy Nuclei (%) [4]: 70% and 88% | Population Hoechst High Intensity Objects (%) [4]: 0% | Population Membrane Permeable-Phenotype (%) [4]: 1% and 2% | Population Mitochondria Different-Phenotype (%) [4]: 1% and 0% | Population Mitotic Cells (%) [4]: 50% and 33% | Population Normal (%) [4]: 100% | Population Pyknosed Nuclei (%) [4]: 6% | Population Tubulin-Different-Phenotype (%) [4]: 92% | Population Apoptotic (%) [5]: 33% and 43% | Population Fragmented Nuclei (%) [5]: 4% and 3% | Population Healthy Nuclei (%) [5]: 89% and 91% | Population Hoechst High Intensity Objects (%) [5]: 0% | Population Membrane Permeable-Phenotype (%) [5]: 0% and 1% | Population Mitochondria Different-Phenotype (%) [5]: 0% | Population Mitotic Cells (%) [5]: 66% and 56% | Population Normal (%) [5]: 100% | Population Pyknosed Nuclei (%) [5]: 5% and 4% | Population Tubulin-Different-Phenotype (%) [5]: 100% and 94% | Population Apoptotic (%) [6]: 58% | Population Fragmented Nuclei (%) [6]: 12% and 3% | Population Healthy Nuclei (%) [6]: 79% and 90% | Population Hoechst High Intensity Objects (%) [6]: 0% | Population Membrane Permeable-Phenotype (%) [6]: 0% and 2% | Population Mitochondria Different-Phenotype (%) [6]: 0% | Population Mitotic Cells (%) [6]: 41% | Population Normal (%) [6]: 99% | Population Pyknosed Nuclei (%) [6]: 8% and 6% | Population Tubulin-Different-Phenotype (%) [6]: 89% and 95%

CCN(CC)C/C=C/C(=O)Nc1cc2c(Nc3ccc(F)c(Cl)c3)ncnc2cc1OCC1CC1
Population Apoptotic (%) [1]: 100% and 80% | Population Healthy Nuclei (%) [1]: 61% and 76% | Population Hoechst High Intensity Objects (%) [1]: 0% | Population Membrane Permeable-Phenotype (%) [1]: 4% and 13% | Population Mitochondria Different-Phenotype (%) [1]: 29% and 21% | Population Mitotic Cells (%) [1]: 0% and 20% | Population Normal (%) [1]: 100% | Population Pyknosed Nuclei (%) [1]: 17% and 16% | Population Tubulin-Different-Phenotype (%) [1]: 58% and 49% | Population Apoptotic (%) [2]: 80% and 91% | Population Fragmented Nuclei (%) [2]: 27% and 10% | Population Healthy Nuclei (%) [2]: 25% and 48% | Population Hoechst High Intensity Objects (%) [2]: 0% and 1% | Population Membrane Permeable-Phenotype (%) [2]: 45% and 31% | Population Mitochondria Different-Phenotype (%) [2]: 45% and 57% | Population Mitotic Cells (%) [2]: 20% and 8% | Population Normal (%) [2]: 100% and 98% | Population Pyknosed Nuclei (%) [2]: 46% and 40% | Population Tubulin-Different-Phenotype (%) [2]: 90% and 95% | Population Apoptotic (%) [3]: 88% and 82% | Population Healthy Nuclei (%) [3]: 58% and 73% | Population Hoechst High Intensity Objects (%) [3]: 0% | Population Membrane Permeable-Phenotype (%) [3]: 10% and 15% | Population Mitochondria Different-Phenotype (%) [3]: 44% and 39% | Population Mitotic Cells (%) [3]: 11% and 17% | Population Normal (%) [3]: 100% and 99% | Population Pyknosed Nuclei (%) [3]: 18% and 23% | Population Tubulin-Different-Phenotype (%) [3]: 51% and 48% | Population Apoptotic (%) [4]: 93% | Population Healthy Nuclei (%) [4]: 11% and 1% | Population Hoechst High Intensity Objects (%) [4]: 1% | Population Mitotic Cells (%) [4]: 6% | Population Normal (%) [4]: 98% | Population Pyknosed Nuclei (%) [4]: 78% and 56% | Population Tubulin-Different-Phenotype (%) [4]: 93% and 100% | Total Cell Count [4]: 133 and 52 | Population Apoptotic (%) [5]: 84% and 98% | Population Healthy Nuclei (%) [5]: 52% and 71% | Population Hoechst High Intensity Objects (%) [5]: 1% and 0% | Population Membrane Permeable-Phenotype (%) [5]: 10% and 12% | Population Mitochondria Different-Phenotype (%) [5]: 34% and 30% | Population Normal (%) [5]: 98% and 100% | Population Pyknosed Nuclei (%) [5]: 23% and 22% | Population Tubulin-Different-Phenotype (%) [5]: 37% and 42% | Population Apoptotic (%) [6]: 100% and 98% | Population Healthy Nuclei (%) [6]: 1% and 7% | Population Hoechst High Intensity Objects (%) [6]: 0% | Population Membrane Permeable-Phenotype (%) [6]: 100% and 88% | Population Mitochondria Different-Phenotype (%) [6]: 100% and 88% | Population Mitotic Cells (%) [6]: 0% and 1% | Population Normal (%) [6]: 100% and 99% | Population Pyknosed Nuclei (%) [6]: 46% and 87% | Population Tubulin-Different-Phenotype (%) [6]: 100% | Total Cell Count [6]: 56 and 120

From ChEMBL document CHEMBL5303300, “EUbOPEN Chemogenomics Library - Multiplex” (2023)
